Measurements: ChEMBL document CHEMBL3046055, “Synthesis and herbicidal activity of novel N-(2,2,2)-trifluoroethylpyrazole derivatives” (J Agric Food Chem, 2010)

Legend:
Echinochloa crus-galli [1] = assay: Herbicidal activity against Echinochloa crus-galli (barnyard grass) assessed as inhibition of fresh weed plant weights at 400 g ai/ha using pre-emergence treatment protocol under field trials conditions measured 30 days post soil treatment relative to untreated control; format: functional; details: 720 h
In short: (§1)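 Field pre-emergence trial. Treatments were applied to the soil surface within 24 h after maize planting, at 300, 400, 600 and 800 g a.i. ha^-1. Fresh weight of aerial plant parts was measured 30 days later, and percent inhibition calculated relative to the water-sprayed control.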

Eleusine indica [2] = assay: Herbicidal activity against Eleusine indica assessed as inhibition of fresh weed plant weights at 150 g ai/ha using pre-emergence treatment protocol under greenhouse conditions relative to untreated control; format: functional
In short: (§2)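 Pre-emergence test in plastic pots kept in a greenhouse at 22-25 °C. Fresh weight of aerial plant parts was measured 20 days later, and percent inhibition calculated relative to water-sprayed controls. Metolachlor served as the positive control. Three replicates were run per concentration.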

Portulaca oleracea [3] = assay: Herbicidal activity against Portulaca oleracea assessed as inhibition of fresh weed plant weights at 300 g ai/ha using pre-emergence treatment protocol under greenhouse conditions relative to untreated control; format: functional; in short: as §2
Convolvulus arvensis [4] = assay: Herbicidal activity against Convolvulus arvensis assessed as inhibition of fresh weed plant weights at 800 g ai/ha using pre-emergence treatment protocol under field trials conditions measured 30 days post soil treatment relative to untreated control; format: functional; details: 720 h; in short: as §1
Zea mays [5] = assay: Toxicity against Zea mays var. SHEN DAN 17 (maize) assessed as inhibition of fresh weed plant weights at 600 g ai/ha using pre-emergence treatment protocol under greenhouse conditions relative to untreated control; format: organism-based; details: in vivo, other; in short: as §2
Echinochloa crus-galli [6] = assay: Herbicidal activity against Echinochloa crus-galli (barnyard grass) assessed as inhibition of fresh weed plant weights at 300 g ai/ha using pre-emergence treatment protocol under greenhouse conditions relative to untreated control; format: functional; in short: as §2
Portulaca oleracea [7] = assay: Herbicidal activity against Portulaca oleracea assessed as inhibition of fresh weed plant weights at 800 g ai/ha using pre-emergence treatment protocol under field trials conditions measured 30 days post soil treatment relative to untreated control; format: functional; details: 720 h; in short: as §1
Zea mays [8] = assay: Toxicity against Zea mays var. SHEN DAN 17 (maize) assessed induction of crop injury at 800 g ai/ha using pre-emergence treatment protocol under field trials conditions measured 30 days post soil treatment; format: organism-based; details: in vivo, other, 720 h
In short: (§3)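 Pre-emergence application to soil surface within 24 h after maize planting, at 300, 400, 600 or 800 g a.i. ha^-1. Fresh weight of aerial plant parts measured 30 days later; percentage inhibition calculated relative to water-sprayed control.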

Echinochloa crus-galli [9] = assay: Herbicidal activity against Echinochloa crus-galli (barnyard grass) assessed as inhibition of fresh weed plant weights at 800 g ai/ha using pre-emergence treatment protocol under field trials conditions measured 30 days post soil treatment relative to untreated control; format: functional; details: 720 h; in short: as §1
Digitaria sanguinalis [10] = assay: Herbicidal activity against Digitaria sanguinalis (hairy crabgrass) assessed as inhibition of fresh weed plant weights at 150 g ai/ha using pre-emergence treatment protocol under greenhouse conditions relative to untreated control; format: functional; in short: as §2
Portulaca oleracea [11] = assay: Herbicidal activity against Portulaca oleracea assessed as inhibition of fresh weed plant weights at 600 g ai/ha using pre-emergence treatment protocol under field trials conditions measured 30 days post soil treatment relative to untreated control; format: functional; details: 720 h; in short: as §1
Echinochloa crus-galli [12] = assay: Herbicidal activity against Echinochloa crus-galli (barnyard grass) assessed as inhibition of fresh weed plant weights at 150 g ai/ha using pre-emergence treatment protocol under greenhouse conditions relative to untreated control; format: functional; in short: as §2
Portulaca oleracea [13] = assay: Herbicidal activity against Portulaca oleracea assessed as inhibition of fresh weed plant weights at 300 g ai/ha using pre-emergence treatment protocol under field trials conditions measured 30 days post soil treatment relative to untreated control; format: functional; details: 720 h; in short: as §1
Echinochloa crus-galli [14] = assay: Herbicidal activity against Echinochloa crus-galli (barnyard grass) assessed as inhibition of fresh weed plant weights at 600 g ai/ha using pre-emergence treatment protocol under field trials conditions measured 30 days post soil treatment relative to untreated control; format: functional; details: 720 h; in short: as §1
[15] = system: Brassica rapa subsp. oleifera; assay: Toxicity against Brassica rapa subsp. oleifera var. JING GUAN 1 assessed as inhibition of fresh weed plant weights at 150 g ai/ha using pre-emergence treatment protocol under greenhouse conditions relative to untreated control; format: organism-based; details: in vivo, other; in short: as §2
Eleusine indica [16] = assay: Herbicidal activity against Eleusine indica assessed as inhibition of fresh weed plant weights at 600 g ai/ha using pre-emergence treatment protocol under field trials conditions measured 30 days post soil treatment relative to untreated control; format: functional; details: 720 h; in short: as §1
Digitaria sanguinalis [17] = assay: Herbicidal activity against Digitaria sanguinalis (hairy crabgrass) assessed as inhibition of fresh weed plant weights at 300 g ai/ha using pre-emergence treatment protocol under field trials conditions measured 30 days post soil treatment relative to untreated control; format: functional; details: 720 h; in short: as §1
Digitaria sanguinalis [18] = assay: Herbicidal activity against Digitaria sanguinalis (hairy crabgrass) assessed as inhibition of fresh weed plant weights at 800 g ai/ha using pre-emergence treatment protocol under field trials conditions measured 30 days post soil treatment relative to untreated control; format: functional; details: 720 h; in short: as §1
Portulaca oleracea [19] = assay: Herbicidal activity against Portulaca oleracea assessed as inhibition of fresh weed plant weights at 150 g ai/ha using pre-emergence treatment protocol under greenhouse conditions relative to untreated control; format: functional; in short: as §2
Zea mays [20] = assay: Toxicity against Zea mays var. SHEN DAN 17 (maize) assessed induction of crop injury at 600 g ai/ha using pre-emergence treatment protocol under field trials conditions measured 30 days post soil treatment; format: organism-based; details: in vivo, other, 720 h; in short: as §3
Zea mays [21] = assay: Toxicity against Zea mays var. SHEN DAN 17 (maize) assessed induction of crop injury at 400 g ai/ha using pre-emergence treatment protocol under field trials conditions measured 30 days post soil treatment; format: organism-based; details: in vivo, other, 720 h; in short: as §3
[22] = system: Brassica rapa subsp. oleifera; assay: Toxicity against Brassica rapa subsp. oleifera var. JING GUAN 1 assessed as inhibition of fresh weed plant weights at 600 g ai/ha using pre-emergence treatment protocol under greenhouse conditions relative to untreated control; format: organism-based; details: in vivo, other; in short: as §2
Eleusine indica [23] = assay: Herbicidal activity against Eleusine indica assessed as inhibition of fresh weed plant weights at 400 g ai/ha using pre-emergence treatment protocol under field trials conditions measured 30 days post soil treatment relative to untreated control; format: functional; details: 720 h; in short: as §1
Convolvulus arvensis [24] = assay: Herbicidal activity against Convolvulus arvensis assessed as inhibition of fresh weed plant weights at 600 g ai/ha using pre-emergence treatment protocol under field trials conditions measured 30 days post soil treatment relative to untreated control; format: functional; details: 720 h; in short: as §1
Convolvulus arvensis [25] = assay: Herbicidal activity against Convolvulus arvensis assessed as inhibition of fresh weed plant weights at 300 g ai/ha using pre-emergence treatment protocol under field trials conditions measured 30 days post soil treatment relative to untreated control; format: functional; details: 720 h; in short: as §1
Digitaria sanguinalis [26] = assay: Herbicidal activity against Digitaria sanguinalis (hairy crabgrass) assessed as inhibition of fresh weed plant weights at 600 g ai/ha using pre-emergence treatment protocol under field trials conditions measured 30 days post soil treatment relative to untreated control; format: functional; details: 720 h; in short: as §1
Zea mays [27] = assay: Toxicity against Zea mays var. SHEN DAN 17 (maize) assessed induction of crop injury at 300 g ai/ha using pre-emergence treatment protocol under field trials conditions measured 30 days post soil treatment; format: organism-based; details: in vivo, other, 720 h; in short: as §3
Portulaca oleracea [28] = assay: Herbicidal activity against Portulaca oleracea assessed as inhibition of fresh weed plant weights at 600 g ai/ha using pre-emergence treatment protocol under greenhouse conditions relative to untreated control; format: functional; in short: as §2
Echinochloa crus-galli [29] = assay: Herbicidal activity against Echinochloa crus-galli (barnyard grass) assessed as inhibition of shoot growth at […] measured 7 days post treatment; format: functional; set-up: dose or concentration left out as unconfirmed; details: 168 h, read-out: GI
Eleusine indica [30] = assay: Herbicidal activity against Eleusine indica assessed as inhibition of fresh weed plant weights at 300 g ai/ha using pre-emergence treatment protocol under field trials conditions measured 30 days post soil treatment relative to untreated control; format: functional; details: 720 h; in short: as §1

For Cc1nn(CC(F)(F)F)c(CS(=O)(=O)C2=NOC(C)(C)C2)c1Cl, the inhibition at 400 g/ha (Echinochloa crus-galli [1]) was 100%, the inhibition at 150 g/ha (Eleusine indica [2]) was 97% and the inhibition at 300 g/ha (Portulaca oleracea [3]) was 97%. For the same compound, the inhibition at 800 g/ha (Convolvulus arvensis [4]) was 40%, the “inhibition (INH)” value (Zea mays [5]) was 1% and the inhibition at 300 g/ha (Echinochloa crus-galli [6]) was 100%. It also gave an inhibition at 800 g/ha (Portulaca oleracea [7]) of 100%, an Activity (Zea mays [8]) of 0% and an inhibition at 800 g/ha (Echinochloa crus-galli [9]) of 100%. For the same compound, the inhibition at 150 g/ha (Digitaria sanguinalis [10]) was 86%, the inhibition at 600 g/ha (Portulaca oleracea [11]) was 95% and the inhibition at 150 g/ha (Echinochloa crus-galli [12]) was 100%. The inhibition at 300 g/ha (Portulaca oleracea [13]) was 80%, the inhibition at 600 g/ha (Echinochloa crus-galli [14]) was 100% and the “inhibition (INH)” value [15] was 7%. For the same compound, the inhibition at 600 g/ha (Eleusine indica [16]) was 98%, the inhibition at 300 g/ha (Digitaria sanguinalis [17]) was 95% and the inhibition at 800 g/ha (Digitaria sanguinalis [18]) was 100%. It also gave an inhibition at 150 g/ha (Portulaca oleracea [19]) of 70%, an Activity (Zea mays [20]) of 0% and an Activity (Zea mays [21]) of 0%. The “inhibition (INH)” value [22] was 11%, the inhibition at 400 g/ha (Eleusine indica [23]) was 98% and the inhibition at 600 g/ha (Convolvulus arvensis [24]) was 27%. It also gave an inhibition at 300 g/ha (Convolvulus arvensis [25]) of 14%, an inhibition at 600 g/ha (Digitaria sanguinalis [26]) of 100% and an Activity (Zea mays [27]) of 0%. It also gave an inhibition at 600 g/ha (Portulaca oleracea [28]) of 99%, an inhibition of growth (Echinochloa crus-galli [29]) of 84% and an inhibition at 300 g/ha (Eleusine indica [30]) of 97%.
